# Legend:
# [1] = target: T1, Bile acid receptor (Homo sapiens) (UniProt Q96RI1); assay: Agonist activity at FXR in human HepG2 cells assessed as induction of OSTalpha mrNA expression at 0.3 uM by quantitative PCR method; assay type: cell-based
# T1 sequence (whole entry): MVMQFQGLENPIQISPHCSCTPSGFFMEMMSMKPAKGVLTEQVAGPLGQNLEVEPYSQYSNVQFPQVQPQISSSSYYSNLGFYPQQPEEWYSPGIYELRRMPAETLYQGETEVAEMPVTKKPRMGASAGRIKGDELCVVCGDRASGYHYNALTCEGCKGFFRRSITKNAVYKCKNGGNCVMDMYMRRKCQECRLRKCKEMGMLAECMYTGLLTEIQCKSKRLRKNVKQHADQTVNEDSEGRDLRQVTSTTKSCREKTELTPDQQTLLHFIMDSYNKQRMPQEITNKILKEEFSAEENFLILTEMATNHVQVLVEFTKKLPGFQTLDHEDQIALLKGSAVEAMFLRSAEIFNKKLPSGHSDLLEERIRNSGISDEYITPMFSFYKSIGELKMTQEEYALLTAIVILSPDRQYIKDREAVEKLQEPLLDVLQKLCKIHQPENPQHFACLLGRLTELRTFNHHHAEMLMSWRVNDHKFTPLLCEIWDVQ
# In short: (§1)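 HepG2 cells were seeded at 2 × 10⁶ per well. After 24 h they were switched to MEM with 1% charcoal-stripped FCS, and 24 h later dosed with compound (0.1, 0.3, 1, 3, 10 μM; 0.1% DMSO final) for 24 h. Total RNA was reverse transcribed and analysed by qPCR, GAPDH-normalized, ΔΔCt method. Samples were run in duplicate in ≥4 independent experiments.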
# [2] = target: T1, Bile acid receptor (Homo sapiens); assay: Agonist activity at FXR in human HepG2 cells assessed as induction of OSTalpha mrNA expression at 3 uM by quantitative PCR method; assay type: cell-based; in short: as §1
# [3] = target: T1, Bile acid receptor (Homo sapiens); assay: Agonist activity at FXR in human HepG2 cells assessed as induction of IBABP mrNA expression at 3 uM by quantitative PCR method; assay type: cell-based
# Homo sapiens [4] = species on record: Homo sapiens; assay: Selectivity index, ratio of EC50 for GAL4-tagged PPARgamma (unknown origin) to EC50 for human FXR
# HepG2 = assay: Cytotoxicity against human HepG2 cells assessed as compound concentration causing reduction in cell viability by LDH release assay; assay type: cell-based
# In short: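 HepG2 cells were plated at 3 × 10⁴ per well. After 24 h they were switched to DMEM with 1% FCS and treated for 48 h; 2% Triton X-100 added 2 h before reading served as 100%. LDH reagent was added to the supernatant for 20 min and absorbance read at 490/690 nm. Triplicates, ≥3 independent repeats.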
# [5] = target: T1, Bile acid receptor (Homo sapiens); assay: Agonist activity at FXR in human HepG2 cells assessed as induction of CYP7A1 mrNA expression at 1 uM by quantitative PCR method; assay type: cell-based; in short: as §1
# [6] = target: T1, Bile acid receptor (Homo sapiens); assay: Agonist activity at FXR in human HepG2 cells assessed as induction of CYP7A1 mrNA expression at 3 uM by quantitative PCR method; assay type: cell-based; in short: as §1
# [7] = target: T1, Bile acid receptor (Homo sapiens); assay: Agonist activity at FXR in human HepG2 cells assessed as induction of CYP7A1 mrNA expression at 10 uM by quantitative PCR method; assay type: cell-based; in short: as §1
# [8] = target: T1, Bile acid receptor (Homo sapiens); assay: Agonist activity at FXR in human HepG2 cells assessed as induction of IBABP mrNA expression at 10 uM by quantitative PCR method; assay type: cell-based
# [9] = target: T1, Bile acid receptor (Homo sapiens); assay: Agonist activity at FXR in human HepG2 cells assessed as induction of IBABP mrNA expression at 0.3 uM by quantitative PCR method; assay type: cell-based
# Homo sapiens [10] = species on record: Homo sapiens; assay: Selectivity index, ratio of EC50 for GAL4-tagged PPARdelta (unknown origin) to EC50 for human FXR
# [11] = target: T2, Peroxisome proliferator-activated receptor delta (Homo sapiens, UniProt Q03181); assay: Activity at GAL4-tagged PPARdelta (unknown origin) expressed in COS7 cells assessed as receptor transactivation by luciferase reporter gene assay; assay type: cell-based, COS-7
# T2 sequence (Q03181 whole entry): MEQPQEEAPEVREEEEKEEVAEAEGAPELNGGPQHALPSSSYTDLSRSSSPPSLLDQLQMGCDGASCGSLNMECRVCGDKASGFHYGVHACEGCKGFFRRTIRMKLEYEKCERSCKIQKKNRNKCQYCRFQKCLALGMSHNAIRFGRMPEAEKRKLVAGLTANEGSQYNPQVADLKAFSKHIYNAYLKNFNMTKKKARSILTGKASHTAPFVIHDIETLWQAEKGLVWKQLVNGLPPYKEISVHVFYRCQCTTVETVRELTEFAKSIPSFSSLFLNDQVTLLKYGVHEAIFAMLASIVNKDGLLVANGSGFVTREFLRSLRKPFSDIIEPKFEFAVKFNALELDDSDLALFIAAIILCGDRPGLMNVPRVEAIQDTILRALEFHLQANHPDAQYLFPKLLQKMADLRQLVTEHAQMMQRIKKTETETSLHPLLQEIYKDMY
# In short: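 Each PPAR subtype was tested as a Gal4 fusion carrying the human hinge region and LBD (cDNA from human monocytes) in transiently transfected COS-7 cells (Lipofectamine LTX), with a pFR-Luc reporter and pRL-SV40 for normalization. Compound in 0.1% DMSO was added 5 h post-transfection and incubated overnight. Firefly/renilla RLU was scaled to 1 μM GW7647 (α), L165,041 (δ) or pioglitazone (γ).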
# [12] = target: T1, Bile acid receptor (Homo sapiens); assay: Agonist activity at FXR in human HepG2 cells assessed as induction of BSEP mrNA expression at 0.3 uM by quantitative PCR method; assay type: cell-based; in short: as §1
# [13] = target: T1, Bile acid receptor (Homo sapiens); assay: Agonist activity at FXR in human HepG2 cells assessed as induction of CYP7A1 mrNA expression at 0.1 uM by quantitative PCR method; assay type: cell-based; in short: as §1
# [14] = target: T1, Bile acid receptor (Homo sapiens); assay: Agonist activity at FXR in human HepG2 cells assessed as induction of IBABP mrNA expression at 0.1 uM by quantitative PCR method; assay type: cell-based
# [15] = target: T1, Bile acid receptor (Homo sapiens); assay: Agonist activity at FXR in human HepG2 cells assessed as induction of OSTalpha mrNA expression at 10 uM by quantitative PCR method; assay type: cell-based; in short: as §1
# [16] = target: T1, Bile acid receptor (Homo sapiens); assay: Agonist activity at FXR in human HepG2 cells assessed as induction of OSTalpha mrNA expression at 0.1 uM by quantitative PCR method; assay type: cell-based; in short: as §1
# Homo sapiens [17] = species on record: Homo sapiens; assay: Selectivity index, ratio of EC50 for human TGR5 to EC50 for human FXR
# [18] = target: T1, Bile acid receptor (Homo sapiens); assay: Agonist activity at FXR in human HepG2 cells assessed as induction of IBABP mrNA expression at 1 uM by quantitative PCR method; assay type: cell-based
# HeLa = assay: Cytotoxicity against human HeLa cells assessed as compound concentration causing reduction in cell viability by reporter gene assay; assay type: cell-based
smiles,measurement,setting,value
COc1ccc(C(=O)Nc2cccc(C(=O)O)c2)c(NC(=O)c2ccc(C(C)(C)C)cc2)c1,Activity,[1],198%
same,Activity,[2],149%
same,Activity,[3],168%
same,Ratio EC50,Homo sapiens [4],375
same,Activity,HepG2,>= 30 uM
same,Activity,[5],55%
same,Activity,[6],67%
same,Activity,[7],57%
same,Activity,[8],144%
same,Activity,[9],145%
same,Ratio EC50,Homo sapiens [10],> 1000
same,EC50,[11],3 µM
same,Activity,[12],300%
same,Activity,[13],52%
same,Activity,[14],188%
same,Activity,[15],234%
same,Activity,[16],151%
same,Ratio EC50,Homo sapiens [17],> 1000
same,Activity,[18],161%
same,Activity,HeLa,>= 30 uM

# — ChEMBL document CHEMBL3351394 (J Med Chem, 2014)
